The target in series [1] is hPD-L1 (Homo sapiens, UniProt Q9NZQ7). The series can be described thus: Biolayer interferometry. Format: binding. Put shortly: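 Extracellular-domain hPD-L1 was expressed in HEK293F cells, Ni-NTA purified and BirA-biotinylated. At 1 μg mL−1 it was loaded onto streptavidin biosensors to 1.4 nm, with PD-L1-free sensors as reference. Association ran 180 s and dissociation 900 s in assay buffer. Sensorgrams were normalized to no-peptide and globally fit to a 1:1 Langmuir model. Duplicates; means and fitting errors reported.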
A general note: In BLI a coated tip is dipped into the sample, and binding shifts an interference pattern.

The nature of series [2]: Peptide solubility and aggregation. Conditions: all conditions tested for CD spectroscopy. Format: physicochemical. Summed up:
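Lyophilized peptide was reconstituted in phosphate buffer (15 mM pH 6.5 or 50 mM pH 4.5) containing 10–20% MeOH or TFE. Samples were vortexed and sonicated 5 min. Concentration was set by absorbance at 280 nm, using 5500 M−1 cm−1 per Trp and 1490 M−1 cm−1 per Tyr. Absorbance had to stay constant over 20 min to exclude aggregation.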

The target in series [3] is mouse PD-L1 (mPD-L1) on CHO cells (Mus musculus, UniProt Q9EP73). The series can be described thus: Flow cytometry binding to CHO cells expressing mouse PD-L1. Format: cell-based. Conditions: highest concentration tested, 1200 nM (Figure S15E).
Series [4] has as its target T1, human PD-L2 (hPD-L2) on CHO cells (Homo sapiens, UniProt Q9BQ51).
T1 sequence (Q9BQ51 20-273): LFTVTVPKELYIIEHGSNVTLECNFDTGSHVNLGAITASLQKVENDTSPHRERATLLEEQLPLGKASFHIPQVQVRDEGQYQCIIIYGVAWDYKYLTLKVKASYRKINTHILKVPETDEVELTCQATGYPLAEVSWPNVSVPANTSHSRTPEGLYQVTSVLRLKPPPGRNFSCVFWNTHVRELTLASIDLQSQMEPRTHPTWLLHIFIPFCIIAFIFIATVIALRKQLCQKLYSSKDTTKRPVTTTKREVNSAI
The series can be described thus: Flow cytometry binding to CHO cells expressing human PD-L2. Format: cell-based. Conditions: highest concentration tested, 1200 nM (Figure S15E). Summed up:
(§1)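 CHO cells stably transfected with hPD-L2, or MDA-MB-468 cells, were grown in DMEM with 10% heat-inactivated FBS. They were lifted with trypsin-EDTA and resuspended in serum-free medium at 200,000 cells per well. Cells were incubated 1 h at 4°C in the dark with a dilution series of fluorescein-conjugated test peptide in cold 1:1 PBS:SF medium. After three cold-PBS washes, live single-cell fluorescence was read by flow cytometry (488 nm excitation).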
Background: Flow cytometry measures light scatter and fluorescence of single cells or particles in a stream.

In series [5] the target is hPD-L1 on the surface of CHO cells (Homo sapiens, UniProt Q9NZQ7). Put plainly: Flow cytometry binding to CHO hPD-L1 cells. Format: cell-based. Conditions: flow cytometry (Figure S15D).
For series [6] the following is noted: cited from earlier work.
Series [7] is described as follows: Far-UV CD thermal denaturation. Format: physicochemical. Conditions: pH 6.5, 0-90°C. Put shortly: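 Peptide was prepared in PB/MeOH 80:20 (15 mM PB pH 6.5 or 50 mM pH 4.5) at 17–70 μM, set by UV absorbance, in a 0.1 cm quartz cuvette. Far-UV spectra were taken at 190–270 nm, averaged over eight scans, with solvent blank subtracted. The ramp ran 0–90°C at 45°C per hour under nitrogen. Melts used molar ellipticity at 220 or 222 nm; first-derivative maxima gave transitions.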

Series [8] addresses PD-1/hPD-L1 interaction (Homo sapiens, UniProt Q9NZQ7). The series can be described thus: PD-L1 T-cell reactivation assay. Format: cell-based. Conditions: 5 μM peptide, 6 h at 37 °C, Bio-Glo luminescence, RLU relative to vehicle.
The test system of series [9] is MDA-MB-468 cells. The series can be described thus: Flow cytometry binding to hPD-L1-negative MDA-MB-468 cells. Conditions: SPAM2-fluorescein dilution series. Format: cell-based, human. Summed up:
as §1

Series [10] concerns the target human PD‐L1 stably expressed on CHO cells (human, UniProt Q9NZQ7 19-290). The series can be described thus: flow cytometry on cells.

Bridge positions count the residues as written; N and C are the ends. Square brackets hold non-standard residues; d marks the D form. Ends that are not written are not given here. I, II: the chains in the order shown. propargylglycine(fluorescein) = propargylglycine labeled with fluorescein azide by click chemistry; PEG10 = NCCOCCOCCOCCOCCOCCOCCOCCOCCOCCOCCC(=O)O

Sequence of hPD-L1 (Q9NZQ7 19-238 limits assumed): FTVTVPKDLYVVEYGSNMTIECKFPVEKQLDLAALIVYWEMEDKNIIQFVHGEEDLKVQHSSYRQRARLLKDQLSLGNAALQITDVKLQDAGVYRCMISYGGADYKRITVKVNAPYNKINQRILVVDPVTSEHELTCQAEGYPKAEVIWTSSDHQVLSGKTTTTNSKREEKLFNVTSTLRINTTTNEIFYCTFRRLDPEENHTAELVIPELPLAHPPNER
Sequence of hPD-L1 on the surface of CHO cells (Q9NZQ7 19-290): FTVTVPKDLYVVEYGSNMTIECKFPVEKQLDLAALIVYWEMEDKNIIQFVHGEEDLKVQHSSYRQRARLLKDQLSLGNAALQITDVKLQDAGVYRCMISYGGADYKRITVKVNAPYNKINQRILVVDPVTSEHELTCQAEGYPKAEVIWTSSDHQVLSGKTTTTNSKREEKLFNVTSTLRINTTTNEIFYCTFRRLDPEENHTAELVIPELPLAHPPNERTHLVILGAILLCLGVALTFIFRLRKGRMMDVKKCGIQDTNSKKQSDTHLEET
Sequence of human PD‐L1 stably expressed on CHO cells (Q9NZQ7 19-290): as above
Sequence of PD-1/hPD-L1 interaction (Q9NZQ7 19-290): as above
Sequence of mouse PD-L1 (mPD-L1) on CHO cells (Q9EP73 19-290): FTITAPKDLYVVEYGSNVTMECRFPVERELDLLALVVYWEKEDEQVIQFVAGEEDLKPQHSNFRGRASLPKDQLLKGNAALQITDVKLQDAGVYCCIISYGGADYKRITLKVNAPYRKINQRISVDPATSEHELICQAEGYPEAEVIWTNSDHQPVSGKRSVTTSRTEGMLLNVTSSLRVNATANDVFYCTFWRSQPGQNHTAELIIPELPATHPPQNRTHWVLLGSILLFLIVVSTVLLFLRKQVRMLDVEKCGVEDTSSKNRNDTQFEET

In general, koff refers to the first-order rate constant of dissociation. Read a low koff as a long-lived complex. Broadly, the kon is the second-order rate constant of association. In series [1], “I: MYSSTDHILNKFLILHYALNPT[PEG10]K-NH2 / II: MYSSTDHILNKFLILHYALNPT[PEG10] (amide I:24-II:C) [SPAM4]” displayed a koff of 0.000219 ± 4e-06 s⁻¹ and a kon of 2.23e+06 ± 110000 M⁻¹ s⁻¹. For the same molecule, the “solubility” value in series [2] was “low solubility”. Moreover, the “binding to CHO-mPD-L1 cells” value in [3] is given as “no binding”. The “binding to CHO-hPD-L2 cells” value in series [4] is recorded as “no binding”.

Turning to “MALPIFSNTYLSHTDLKNYHILGSSSSGS [SPAM3 scrambled]”, the “binding of sequence-scrambled peptides to CHO-hPD-L1 cells” value in [5] is listed as “no significant binding”.

The Kd is a measure of binding affinity in units of concentration. Higher therefore signals weaker binding. Regarding MPIFLDHILNKFWILHYA-NH2 [SPAM], in [1], the koff came to 0.049 ± 0.0009 s⁻¹ and the kon was found to be 1.41e+06 ± 30000 M⁻¹ s⁻¹. For the same molecule, binding in series [1] (K D by BLI, BLI, mean of duplicate) was characterised by a dissociation constant (Kd) of 38 ± 1 nM. Moreover, the “serum stability (ex vivo)” value in series [6] (ref Kamalinia et al., 2020) is “acceptable serum stability”. The “temperature above which irreversible aggregation occurs in thermal denaturation” value in series [7] is “above 50 °C”.

In the case of “MSLANYNWSHPSRKDNIHWSLFGSSSSGS [SPAM2 scrambled]”, the “binding of sequence-scrambled peptides to CHO-hPD-L1 cells” value in series [5] is “no significant binding”.

Consider MWSRSDHNLNKFWILHYSANPS-NH2 [SPAM2], for which the “signal restored in T-cell reactivation assay” value in [8] is reported as “more than 50%”. Moreover, in series [1], the koff turned out to be 0.00264 ± 2e-05 s⁻¹ and the kon came to 8.78e+06 ± 210000 M⁻¹ s⁻¹.

Regarding MYSSTDHILNKFLILHYALNPT-NH2 [SPAM3], in [1], the koff amounted to 0.00146 ± 1e-05 s⁻¹ and the kon was found to be 5.78e+06 ± 80000 M⁻¹ s⁻¹.

As to “SGQYASYHCWCWRDPGRSGGSK [TPP-1, reference compound]”, the “serum stability” value in series [6] (ref Hu et al., 2019) was “poor serum stability”.

In the case of “SPAM2‐fluorescein: SPAM2 with C-terminal propargylglycine labeled with fluorescein azide by click chemistry (MWSRSDHNLNKFWILHYSANPS-{propargylglycine(fluorescein)}; also: fluorescein azide attached by click chemistry)”, the “labeling of hPD-L1-negative cells” value in [9] is listed as “no concentration‐dependent labeling”.

B1: SPAM2‐fluorescein (peptide)
peptide: MWSRSDHNLNKFWILHYSANPS
modifications: also: fluorescein (position not given here)
As for B1, the Kd in [10] was 15.3 nM.

B2: fluorescein‐labeled SPAM3 (peptide)
peptide: MYSSTDHILNKFLILHYALNPT
modifications: also: fluorescein (position not given here)
B2 yielded a Kd in [10] of 5.15 nM. Compared with the last molecule, the Kd is about 3-fold lower.

The values above are taken from paper PMC12376068 (Protein Science : A Publication of the Protein Society, 2025).
